Measured values taken from the EternaBench riboswitch data.

System: MS2 coat protein
Test: apparent Kd, MS2 coat protein; higher = weaker binding; RNA-MaP array; FMN 200 µM where present
In short: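 Green signal was scaled to red-channel RNA signal and control-cluster median Fmax, and the apparent Kd was taken as the median of filtered per-cluster binding-curve fits. The binding series used SNAP-549-labelled MS2 coat protein from 0.7 or 1.5 nM, doubling to 3 µM, on designs transcribed by stalled E. coli RNA polymerase on Illumina sequencing-chip clusters. Each series ran without and then with constant ligand in 100 mM Tris-HCl pH 7.5, 80 mM KCl, 4 mM MgCl2, BSA, DTT, yeast tRNA and Tween-20.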

[1] = designed as: ON switch for flavin mononucleotide, no ligand
[2] = ligand present: flavin mononucleotide, designed as: ON switch for flavin mononucleotide
[3] = designed as: OFF switch for flavin mononucleotide, no ligand
[4] = ligand present: flavin mononucleotide, designed as: OFF switch for flavin mononucleotide

Row | Sequence | apparent Kd [1] [nM] | apparent Kd [2] [nM] | apparent Kd [3] [nM] | apparent Kd [4] [nM]
1 | GUGGUGUAGAUACAGGAUAUGUUGCUCGUAACAUGAGGAUCACCCAUGUAUCUAUGAGAAUAAAUGCAGAAGGGUGCACACCACU | 549 | 30.1 | – | –
2 | UGGUUGGGAGGAUAUCCAAUAUAUGACAUGAGGAUCACCCAUGUUUCCACUCGUACCUCCGGAGAAGGCCCUUCCC | – | – | 21.7 | 20.7
3 | GUGCAGGUAGGAUAUACGUGAGAGCCUUGUGGGCGUCUGGUACAUGAGGAUCACCCAUGUAGAAGGACCGGGCU | – | – | 21.3 | 77.5
4 | AUGAGGUUAGGAUAUACAUGAGGAUCACCCAUGUUGGAGAAGGAAAUGUAAGUAGCGAGUAGAAGGAACGGAGC | – | – | 47 | 43.4
5 | GUGAAGUGAGGAUAUACGAGAGAGGCUGAACCUGGAGAGAAGUAGAAGGCACAUGAGGAUCACCCAUGUUAGGA | – | – | 39.6 | 30.3
6 | UUAGCAUACCGAGGAUAUUCAUAUAAUAAAUAAACAUGAGGAUCACCCAUGUGGCGAAAGCCUAGGGAGAAGGCGGAAUGCUAU | 197 | 24.6 | – | –
7 | UCCAUCCCUGUGAGGAUAUCGUCCGUUUUUUGUUCCGAGAAGGCACAUGAGGAUCACCCAUGUUUUUUGUUUUU | – | – | 29.4 | 58.8
8 | UUGGUUGUCGUAGGAUAUGUAGGAUAUUCCUACAUGAGGAUCACCCAUGUUCGCAUGGAAGAAGGACAGAAGGACGAUGACCAG | 1240 | 9.67 | – | –
9 | CCUCCACAUGAGGAUCACCCAUGUCAGGAUAUCGUGUGCGCGUUUUCGGUCUUUCGCGCGAGAAGGGACGACUG | – | – | 27.3 | 28.4
10 | UGGUACAUCGGAGGAUAUCAUGUAAAUACAUGAGGAUCACCCAUGUCGAUGGAGACAUCGGAGAUUGAGAAGGCCGAUGUACCU | 480 | 23.4 | – | –
11 | ACGUUUUAUGCAGGAUAUUGACAUAUAUUUAAACAAGAAGGGCAUUACAUGAGGAUCACCCAUGUUAUCAUGGUAUUUAAGUUC | – | – | 64.1 | 63.2
12 | CCGCAAAAUGAGGAUAUCGUAUCGGAUACGAUACGAGAAGGCGUAACAUGAGGAUCACCCAUGUGUCCUAGCGG | – | – | 14.3 | 17.2
13 | CGUCGAUACCAGAAGGACAUGAGGAUCACCCAUGUAGGAUAUGGGUGACCGGGAUGGCAGACAUGGUGCCCGGGCACAUGCGAC | 70 | 9.82 | – | –
14 | AGUCAGAGCAGAGGAUAUAUACAUGAGGAUCACCCAUGUGACUGCCUAUGCUAGAAAUAGUAUGUAUAGAAGGCUGCUCUGACA | – | – | 752 | 483
15 | GGUGCCAUGUAGAAGGCAGAUCUGAUUCACAUCUGAGGAUAUACAUGAGGAUCACCCAUGUAAAGGCACCGCACGAGAGUGCAA | – | – | 16.3 | 15
16 | UGACGAGUAGGAUAUUGGACUUGCGACAUGAGGAUCACCCAUGUGACGUCAACGUGGCACCAAGAAGGGCUACGUC | – | – | 68.1 | 46.9
17 | UCCUCGAUGUAGAAGGCCGCGUCCGGCUCACGCGGAGGAUAUACAUGAGGAUCACCCAUGUGUCUGUGGCUAAUAUGGUACGGA | – | – | 120 | 14.4
18 | GGUACUCAAAGAGUACAAGGACGAACAUGAGGAUCACCCAUGUAGGAUAUGCUACUCAAAGAGUAGCAGAAGGACAUGUGCAGC | – | – | 25.6 | 73

Row | Sequence | apparent Kd [1] [nM] | apparent Kd [2] [nM] | apparent Kd [3] [nM] | apparent Kd [4] [nM]
19 | GGUUGACAAAGUCAACCAUAACGAACAUGAGGAUCACCCAUGUAGGAUAUGCUACUCAAAGAGUAGCAGAAGGACAUGUGCCUU | – | – | 35.7 | 293
20 | CGGGAGCCGAAGGGCGAAAGCCCACAUGAGGAUCACCCAUGUAGAAGGCGGGCCGCAACGCGGCCCGAGGAUAUACAGGCUCCA | – | – | 5.99 | 10.5
21 | UGUGCAGAAGGAUAUGCGUAAGCUCGGUGACGAGCAGGUCUACAUGAGGAUCACCCAUGUAGAAGGUCUGUACU | – | – | 16.8 | 17.9
22 | AGAGGUCUCUGUGAUAACGGUACGAAGGAUAUGCAUGGAUGGGCCGAGACAUGAGGAUCACCCAUGUAGAAGGUCGAUGCGCGU | – | – | 51 | 65.7
23 | UUAAUGUGAGGAUAUCAGGUGUGCUAGAGAACUGGUACAUCUGAGAAGGCACAUGAGGAUCACCCAUGUUCUUC | – | – | 42.8 | 197
24 | CUCCUACAUGAGGAUCACCCAUGUCAGGAUAUCUCAGUGGCACCUAAAUUCGCCACCCAGAGAAGGGACGUGCA | – | – | 13.9 | 16.6
25 | AAAAUCUAUAGAGGAUAUCCAUACACUACAUACGGAGAAGGCUAACAAUCAUGAGGACAUGAGGAUCACCCAUGUUGUGACCAU | 24.8 | 17.2 | – | –
26 | UUAAUUAACAAGAAGGCUUACAUGAGGAUCACCCAUGUUGUACAUGGAUAAAGAGGAUAUUGCUAAUAAUUAUUUAUCUUAAUU | – | – | 61.5 | 37.3
27 | UCUGCCGCCGUGAGGAUAUGCCCGCGCGCACGCGGGCAGAAGGCACAUGAGGAUCACCCAUGUCCCGCGGUUUU | – | – | 17.6 | 38.1
28 | UAUGACAUGAGGAUCACCCAUGUCAGCGAGAAAUGAGAGUCACAGGAUAUGUUUUCGGCCGGCAGACAGAAGGGUGACCCUCAG | 7.21 | 6.89 | – | –
29 | GUAUAUCACUUAGGAUAUCUAUAAUUUAUUGAAACAUGAGGAUCACCCAUGUUCAUAAAUUUAUAGGAGAAGGGAGUGAUAUAC | 4.22 | 4.37 | – | –
30 | CCCACGUGUGCAGGAUAUCCCACGAGCGCAACAUGAGGAUCACCCAUGUACCUGAGUCUCGGAACGGAGAAGGGUACAUGUUAU | 432 | 101 | – | –
31 | UUGUUCUGAGGAUAUACAUGAGGAUCACCCAUGUGUUUCUGCUUGGUGUCUAGCGAAUGUAGAAGGCUGUUCUC | – | – | 21.7 | 22.9
32 | AAGAAGGACGCAGGAUAUCCAGGACCUCCCGCAGGAGAAGGGCGAGACACGUGGAUCACCCAGACAUGAGGAUCACCCAUGUAG | – | – | 15.6 | 14.2
33 | AAGGAUCGAGGAUAUACAUAGAUACAGAUACAUGUAUACGUACAUGAGGAUCACCCAUGUAGAAGGCGAUCAUA | – | – | 37.1 | 214
34 | GCCAAGUCAGGAUAUACAUGAGGAUCACCCAUGUAGGACGCUAUUUUGAUCUUGGUAGGUAGAAGGGACAUGGG | – | – | 24.2 | 21.2
35 | CUUUUGUGAGGAUAUCAGUAGUAAAAAAAUUAAAUUACUACUGAGAAGGCACAUGAGGAUCACCCAUGUUCCUC | – | – | 39.1 | 262
36 | CGUCCACAUGAGGAUCACCCAUGUGAGGAUAUCGAUGUCCCAGGGCGGGUGCGGGACUCGAGAAGGCGCUAGGU | – | – | 23.3 | 29
